pEC50: −log10 of the molar value. The source made the active and inactive calls. The rule behind the calls is not given here.
What was measured:
[1] = Cytotoxicity against human MRC5 SV2 cells assessed as reduction in cell viability incubated for 3 days by resazurin dye based assay; settings: MRC-5 SV2, 72 h
[2] = test system: Trypanosoma cruzi; test: Antitrypanosomal activity against Trypanosoma cruzi Tulahuen CL2 amastigotes infected in human MRC5 SV2 cells incubated for 7 days by chlorophenol red beta-D-galactopyranoside substrate based spectrophotometric assay; type: functional, organism-based; settings: Tulahuen CL2, MRC-5 SV2, 168 h
In short: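 Intracellular amastigotes of β-galactosidase-expressing Tulahuen strain grown in MRC-5 fibroblast host cells. EC50 in μM given as mean and SEM of two or three independent experiments; some values come from a single determination.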

[3] = test system: L929; test: Cytotoxicity against mouse L929 cells assessed as reduction in cell viability; type: cell-based
[4] = test system: Trypanosoma cruzi; test: Antitrypanosomal activity against bloodstream form of Trypanosoma cruzi Y trypomastigotes measured after 24 hrs by Neubauer chamber-based light microscopic analysis; type: functional, organism-based
[5] = Selectivity index, ratio for EC50 for human MRC5 SV2 cells to EC50 for Trypanosoma cruzi Tulahuen CL2 amastigotes infected in human MRC5 SV2 cells; type: toxicity, cell-based; settings: read-out: Ratio EC50
[6] = Cytotoxicity against Swiss mouse primary cardiac cells assessed as reduction in cell viability incubated for 24 hrs by PrestoBlue dye based colorimetry
[7] = test system: Trypanosoma cruzi; test: In vivo antitrypanosomal activity against Trypanosoma cruzi Y trypomastigotes infected in Swiss mouse assessed as reduction in parasitemia at 100 mg/kg, po administered once daily for 5 days with 2 days interval for 3 cycles and measured up to 30 days post-infection by light microscopy relative to control; type: functional, organism-based
In short: (§1)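 Male Swiss Webster mice infected i.p. with 10⁴ Y-strain bloodstream trypomastigotes; six per group. Oral gavage from 5 dpi for 15 days (three 5-day rounds, 2 days off): test compound 25 mg/kg b.i.d., benznidazole 100 mg/kg s.i.d. Parasites counted in 5 μL tail blood to 30 dpi; mortality followed to 53 dpi.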

[8] = test system: Trypanosoma cruzi; test: In vivo antitrypanosomal activity against Trypanosoma cruzi Y trypomastigotes infected in Swiss mouse assessed as mouse survival at 100 mg/kg, po administered once daily via gavage for 5 days starting from 5 days post-infection and measured daily up to 40 days post-infection; type: functional, organism-based
In short: (§2)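 Male Swiss Webster mice (18-20 g, 4-5 weeks) infected i.p. with 10⁴ Y-strain bloodstream trypomastigotes; six per group. Oral gavage from 5 dpi for 5 consecutive days: test compound at 25 mg/kg b.i.d. (2.0 mg/mL in 10% EtOH, 0.1 M citrate pH 3.02), benznidazole at 100 mg/kg s.i.d. Parasites counted in 5 μL tail blood to 30 dpi; mortality followed daily to 40 dpi.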

[9] = test system: Trypanosoma cruzi; test: In vivo antitrypanosomal activity against Trypanosoma cruzi Y trypomastigotes infected in Swiss mouse assessed as reduction in parasitemia at 100 mg/kg, po administered once daily via gavage for 5 days starting from 5 days post-infection in presence of cyclophosphamide by light microscopic method; type: functional, organism-based
[10] = test system: Trypanosoma cruzi; test: In vivo antitrypanosomal activity against Trypanosoma cruzi Y trypomastigotes infected in Swiss mouse assessed as reduction in parasitemia at 100 mg/kg, po administered once daily for 5 days with 2 days interval for 3 cycles in presence of cyclophosphamide by light microscopy; type: functional, organism-based
[11] = Toxicity in Swiss Webster mouse infected with Trypanosoma cruzi Y trypomastigotes assessed as body weight loss at 100 mg/kg, po administered once daily via gavage for 5 days starting from 5 days post-infection and measured daily up to 40 days post-infection; type: organism-based; settings: in vivo
In short: (§3)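 Male Swiss Webster mice were infected i.p. with 10⁴ Y-strain trypomastigotes and treated by oral gavage for 5 days from 5 dpi. Regimens were 25 mg/kg b.i.d. (10% EtOH/citrate vehicle) or benznidazole 100 mg/kg s.i.d. Body weight and visual clinical signs were monitored, with daily mortality checks up to 40 dpi. There were six mice per group.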

[12] = test system: Trypanosoma cruzi; test: In vivo antitrypanosomal activity against Trypanosoma cruzi Y trypomastigotes infected in Swiss mouse assessed as reduction in parasitemia at 100 mg/kg, po administered once daily via gavage for 5 days starting from 5 days post-infection and measured up to 30 days post-infection by light microscopic method relative to control; type: functional; design: scale not given: the % may be the effect or the level left; in short: as §2
[13] = test system: Trypanosoma cruzi; test: Antitrypanosomal activity against Trypanosoma cruzi Y amastigotes infected in Swiss mouse primary cardiac cells incubated for 168 hrs with media replenishment for every 48 hrs followed by compound washout and measured after 168 hrs by light microscopic method; type: functional, organism-based
In short: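 Cardiac cells plated 24 h, then infected 24 h at 37 °C with Y-strain bloodstream trypomastigotes (parasite:host 10:1) and washed. Serial dilutions (up to 5 µM) for 168 h at 37 °C, drug medium renewed every 48 h. PBS rinse, 168 h drug-free. Giemsa-stained; infected cells and parasites per cell scored in 200 cells. EC50 from infection-index inhibition; two experiments, duplicate.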

[14] = test system: Trypanosoma cruzi; test: In vivo antitrypanosomal activity against Trypanosoma cruzi Y trypomastigotes infected in Swiss mouse assessed as reduction in parasitemia at 100 mg/kg, po administered once daily for 5 days with 2 days interval for 3 cycles and measured 9 days post-infection by light microscopy; type: functional, organism-based; in short: as §1
[15] = Toxicity in Swiss Webster mouse infected with Trypanosoma cruzi Y trypomastigotes assessed as appearance of clinical symptoms at 100 mg/kg, po administered once daily via gavage for 5 days starting from 5 days post-infection and measured daily up to 40 days post-infection; type: organism-based; settings: in vivo; in short: as §3
[16] = test system: Trypanosoma cruzi; test: In vivo antitrypanosomal activity against Trypanosoma cruzi Y trypomastigotes infected in Swiss mouse assessed as mouse survival at 100 mg/kg, po administered once daily for 5 days with 2 days interval for 3 cycles and measured […]; type: functional, organism-based; in short: as §1
[17] = test system: Trypanosoma cruzi; test: In vivo antitrypanosomal activity against Trypanosoma cruzi Y trypomastigotes infected in Swiss mouse assessed as reduction in parasitemia at 100 mg/kg, po administered once daily via gavage for 5 days starting from 5 days post-infection and measured 8 days post-infection by light microscopic method relative to control; type: functional; design: scale not given: the % may be the effect or the level left; in short: as §2
[18] = Toxicity in Swiss Webster mouse infected with Trypanosoma cruzi Y trypomastigotes assessed as body weight loss at 100 mg/kg, po administered once daily for 5 days with 2 days interval for 3 cycles; type: organism-based; settings: in vivo
In short: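 Y-strain-infected male Swiss Webster mice were dosed orally for 15 days (three rounds of 5 days, 2 drug-free days between) starting at 5 dpi. Regimens were 25 mg/kg b.i.d. or benznidazole 100 mg/kg s.i.d. Weight loss was recorded as a sign of toxicity, with mortality checked daily up to 53 dpi. There were six mice per group.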

Row | Compound | pEC50 [1] | pEC50 [2] | selectivity ratio [5] | other results
1 | Nc1ccnc2c1c(C1=CCCCC1)cn2[C@@H]1O[C@H](CO)[C@@H](O)[C@H]1O | < 4.19 | < 4.19 | – | –
2 | Cc1cn([C@@H]2O[C@H](CO)[C@@H](O)[C@H]2O)c2nccc(N)c12 | 4.29 | 5.94 | 45 | pEC50 [3]: < 3.70; pEC50 [4]: < 4.30
3 | O=C(Cn1ccnc1[N+](=O)[O-])NCc1ccccc1 [BENZNIDAZOLE] | – | 5.63 | – | pEC50 [3]: < 3.70; pEC50 [4]: 5.24; pEC50 [6]: < 3.40; Activity [7]: Active; Activity [8]: Active; Activity [9]: inactive; Activity [10]: inactive; Activity [11]: Non-Toxic; Activity [12]: 100%; pEC50 [13]: 5.57; Activity [14]: Active; Activity [15]: Non-Toxic; Activity [16]: inactive; Activity [17]: 100%; Activity [18]: Non-Toxic
4 | Nc1ccnc2c1c(I)cn2[C@@H]1O[C@H](CO)C[C@H]1O | < 4.19 | < 4.19 | – | –
5 | Nc1ccnc2c1c(Br)cn2[C@@H]1O[C@H](CO)[C@@H](O)[C@H]1O | < 4.19 | 6.70 | > 320 | –
6 | Nc1ccnc2c1c(C1CCCCC1)cn2[C@@H]1O[C@H](CO)[C@@H](O)[C@H]1O | < 4.19 | < 4.19 | – | –
7 | Nc1ccnc2[nH]cc(I)c12 | < 4.19 | < 4.19 | – | –
8 | Nc1ccnc2c1c(-c1ccccn1)cn2[C@@H]1O[C@H](CO)[C@@H](O)[C@H]1O | < 4.19 | < 4.19 | – | –
9 | Nc1ccnc2c1c(C#Cc1ccccc1)cn2[C@@H]1O[C@H](CO)[C@@H](O)[C@H]1O | < 4.19 | < 4.19 | – | –
10 | Cc1ccnc2c1c(I)cn2[C@@H]1O[C@H](CO)[C@@H](O)[C@H]1O | 5.64 | 5.10 | 0.29 | –
11 | Nc1ccnc2c1c(C(F)(F)F)cn2[C@@H]1O[C@H](CO)[C@@H](O)[C@H]1O | 6.14 | 5.81 | 0.47 | –
12 | Nc1ccnc2c1c(-c1ccc(Cl)cc1)cn2[C@@H]1O[C@H](CO)[C@@H](O)[C@H]1O | < 4.19 | < 4.19 | – | –
13 | Nc1ccnc2c1c(-c1ccccc1)cn2[C@@H]1O[C@H](CO)[C@@H](O)[C@H]1O | < 4.19 | < 4.19 | – | –
14 | C#Cc1cn([C@@H]2O[C@H](CO)[C@@H](O)[C@H]2O)c2nccc(N)c12 | 4.23 | 7.10 | 730 | pEC50 [3]: < 3.70; pEC50 [4]: 4.39
15 | Nc1ccnc2c1c(-c1cccs1)cn2[C@@H]1O[C@H](CO)[C@@H](O)[C@H]1O | < 4.19 | 4.43 | > 1.7 | –
16 | Nc1ccnc2c1c(Cl)cn2[C@@H]1O[C@H](CO)[C@@H](O)[C@H]1O | < 4.19 | 6.72 | > 337 | pEC50 [3]: < 3.70; pEC50 [4]: < 4.30; pEC50 [6]: < 3.40
17 | C[C@H]1O[C@@H](n2cc(I)c3c(N)ccnc32)[C@H](O)[C@@H]1O | < 4.19 | < 4.19 | – | –
18 | Nc1ccnc2c1ccn2[C@@H]1O[C@H](CO)[C@@H](O)[C@H]1O | 4.75 | 5.64 | 7.9 | –
19 | N#Cc1cn([C@@H]2O[C@H](CO)[C@@H](O)[C@H]2O)c2nccc(N)c12 | 4.73 | 5.40 | 4.6 | –
20 | Nc1ncnc2c1c(I)cn2[C@@H]1O[C@H](CO)[C@@H](O)[C@H]1O [IODOTUBERCIDIN] | 5.27 | 6.10 | 6.7 | –
21 | OC[C@H]1O[C@@H](n2cc(I)c3c(Cl)ccnc32)[C@H](O)[C@@H]1O | 5.66 | 5.67 | 1 | –
22 | OC[C@H]1O[C@@H](n2cc(I)c3cccnc32)[C@H](O)[C@@H]1O | 4.28 | 5.76 | > 30 | pEC50 [3]: < 3.70; pEC50 [4]: 4.44
23 | C=Cc1cn([C@@H]2O[C@H](CO)[C@@H](O)[C@H]2O)c2nccc(N)c12 | < 4.19 | 6.09 | > 79 | pEC50 [3]: < 3.70; pEC50 [4]: < 4.30
24 | CCc1cn([C@@H]2O[C@H](CO)[C@@H](O)[C@H]2O)c2nccc(N)c12 | < 4.19 | < 4.19 | – | –
25 | Nc1ccnc2c1c(I)cn2[C@H]1C[C@H](O)[C@@H](CO)O1 | < 4.19 | < 4.19 | – | –
26 | Nc1ccnc2c1c(/C=C/c1ccccc1)cn2[C@@H]1O[C@H](CO)[C@@H](O)[C@H]1O | < 4.19 | < 4.19 | – | –
27 | Nc1ccnc2c1c([N+](=O)[O-])cn2[C@@H]1O[C@H](CO)[C@@H](O)[C@H]1O | < 4.19 | 4.32 | > 1.3 | –
28 | Nc1ccnc2c1c(F)cn2[C@@H]1O[C@H](CO)[C@@H](O)[C@H]1O | < 4.19 | 5.06 | > 7.3 | –

Source: ChEMBL document CHEMBL4414577, “Discovery of Pyrrolo[2,3-b]pyridine (1,7-Dideazapurine) Nucleoside Analogues as Anti-Trypanosoma cruzi Agents” (J Med Chem, 2019)
